bovine MsrA act: bovine methionine sulfoxide reductase A activation. purified bovine MsrA, absorbance read-out. 360,000 compounds, 0.3% hits. activation, % at 10.6 µM. AID 602163; in the data active means activation above about 7.5%;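 further: 0% = vehicle and 100% = reference activator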
ASAP1 GAP inh: ASAP1 ArfGAP inhibition | inhibition, % at 16.5 µM | ASAP1-stimulated ARF1 GTP hydrolysis, GDP FP detection | 360,000 compounds, 0.19% hits | Q9ULH1; in the data active means inhibition above about 25%;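 further: 0% = vehicle with enzyme and substrate and 100% = no enzyme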
ARFGAP1 inhibitor: rat ARFGAP1 inhibition; AID 651572; Q62848; Arfgap1-stimulated ARF1 GTP hydrolysis, GDP FP detection; 360,000 compounds, 0.26% hits; inhibition, % at 16.5 µM;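 active means inhibition above a per-plate limit, mean inhibition of low control wells plus 3 SD, cut at about 25% in these data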;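 further: 0% = DMSO wells with enzyme and 100% = wells lacking Arfgap1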
Target sequence (Q62848 1-136 limits assumed): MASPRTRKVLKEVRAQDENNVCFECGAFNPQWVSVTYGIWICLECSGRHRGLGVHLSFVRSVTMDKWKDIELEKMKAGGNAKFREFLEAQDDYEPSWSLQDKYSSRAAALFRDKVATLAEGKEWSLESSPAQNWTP
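System: truncated rat Arfgap1 GAP domain / Medium: HEPES-based buffer, pH 7.5 / Also added: N-terminally truncated human ARF1-GTP substrate / Incubation: enzyme reaction 120 min at 25 °C after 20 min preincubation / Measured by: FP of antibody-bound GDP Alexa 633 tracer, ex 620/em 688 nm / Replicates: singlicate, each compound tested once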
Rev-erbA mod: modulators of human Rev-erb alpha DNA binding; 370,000 compounds, 0.79% hits; activity, % at 10 µM; Rev-erbα–FITC-DNA binding, fluorescence polarization, 90 min; P20393; AID 1259318;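 active means activity above about 14%, limit read from the data; passing the limit was not always enough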;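 further: 0% = DMSO wells with 35 nM protein and 100% = DMSO wells with 750 nM protein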
Target sequence (P20393 whole entry, looked up): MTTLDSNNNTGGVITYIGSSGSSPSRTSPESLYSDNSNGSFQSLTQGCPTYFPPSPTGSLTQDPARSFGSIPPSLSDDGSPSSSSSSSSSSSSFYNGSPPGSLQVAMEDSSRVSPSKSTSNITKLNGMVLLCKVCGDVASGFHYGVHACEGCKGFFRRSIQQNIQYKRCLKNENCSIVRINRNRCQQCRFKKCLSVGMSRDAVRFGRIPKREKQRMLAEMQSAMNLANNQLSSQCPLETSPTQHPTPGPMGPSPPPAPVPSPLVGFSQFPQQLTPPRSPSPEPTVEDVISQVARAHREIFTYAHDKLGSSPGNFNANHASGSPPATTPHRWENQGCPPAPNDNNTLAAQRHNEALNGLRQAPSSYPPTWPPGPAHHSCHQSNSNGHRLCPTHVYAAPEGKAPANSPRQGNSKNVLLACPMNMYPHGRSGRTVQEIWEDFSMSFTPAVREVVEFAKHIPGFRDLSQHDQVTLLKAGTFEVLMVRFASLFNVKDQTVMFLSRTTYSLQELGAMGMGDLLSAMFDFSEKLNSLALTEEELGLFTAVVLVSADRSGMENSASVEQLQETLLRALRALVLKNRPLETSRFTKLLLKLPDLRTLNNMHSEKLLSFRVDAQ
HGIII-sPLA2 inh: Inhibits HGIII-sPLA2 liposome hydrolysis, primary screen. Q9NZ20. QFRET BODIPY PC-A2 liposome hydrolysis, fluorescence. inhibition, % at 12.2 µM. 370,000 compounds, 0.56% hits. AID 743126;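 active means inhibition above mean plus 3 SD of compounds lying within the high and low control bounds, cut at about 19% in these data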;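 further: 0% = median of test compound wells and 100% = no enzyme DMSO wells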
MsrA inh: inhibitors of bovine MsrA; purified bovine MsrA, absorbance read-out; inhibition, % at 15.5 µM; 360,000 compounds, 0.75% hits; AID 651718; in the data active means inhibition above about 4.5%;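 further: 0% = vehicle wells with enzyme and 100% = reference inhibitor wells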
hGIII sPLA2 conf: human GIII-sPLA2 inhibition, confirmation | inhibition, % at 12.2 µM | shares compounds with HGIII-sPLA2 inh | 2,000 compounds, 34% hits | recombinant hGIII-sPLA2, BODIPY PC-A2 QFRET fluorescence;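 active means mean inhibition across triplicates above the hit cutoff set in the earlier primary screen, cut at about 19% in these data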;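 further: 0% = enzyme with DMSO and 100% = DMSO wells lacking enzyme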
BODIPY interf: optically interferes with 535nm fluorescence in sPLA2 counter-screen; shares compounds with HGIII-sPLA2 inh; BODIPY FL product fluorescence interference, QFRET; inhibition, % at 12.2 µM; 2,000 compounds, 8.5% hits; AID 743282;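 active means average inhibition above the solvent-only control mean plus 3 SD, cut at about 6% in these data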;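 further: 0% = DMSO with substrate plus product and 100% = DMSO with substrate alone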
An asterisk follows results filed as active; nt = no result shown. Rows were chosen to be rich in hits. Some 2.7% of all compounds tested hit in one or more screens of this group.

SMILES | bovine MsrA act | ASAP1 GAP inh | ARFGAP1 inhibitor | Rev-erbA mod | HGIII-sPLA2 inh | MsrA inh | hGIII sPLA2 conf | BODIPY interf
CCN(C(=O)c1cccc2c1-c1ccccc1C2=O)c1ccccc1 | nt | nt | nt | 1.1 | 1.8 | nt | nt | nt
COc1ccc(NC(=S)NNC(=O)CNc2ccc(Cl)cc2)cc1 | -2.0 | 2.1 | 8.5 | -1.1 | 29.4* | 0.4 | 35.2* | 7.4*
CC(C)COC(=O)N1CCCC(c2cc(C(=O)Nc3ccccc3Cl)no2)C1 (stereo not drawn) | 1.1 | -11.0 | -8.8 | -3.2 | -10.5 | 0.7 | nt | nt
Cc1ccc(S(=O)(=O)N2[C@H](CC(=O)c3cccc4ccccc34)OC[C@@H]2C)cc1 | nt | 1.0 | -19.1 | 3.1 | -13.4 | 1.6 | nt | nt
CCCCOCCCNC(=O)C[C@@H]1C[C@@]2(C(=O)OC)CC(C)(C)CC=C2N(Cc2cccc3ccccc23)C1=O | nt | 6.6 | 3.5 | 2.3 | -12.8 | 0.8 | nt | nt
COc1cccc(Nc2nc(C(N)c3ccccc3)cs2)n1 (stereo not drawn) | -2.2 | 0.1 | 17.5 | 6.5 | 23.6* | 0.6 | 5.8 | -8.9
CC(C)NC(=O)C1(C)CSCC(=O)N1CCCN1CCOCC1 (stereo not drawn) | nt | -5.9 | -3.9 | -12.0 | 1.6 | -0.3 | nt | nt
FC(F)(F)c1ccccc1CN1CCCc2nc(-c3ccc(Br)cc3)ccc21 | nt | 2.2 | 3.7 | 9.2 | 22.2* | 0.6 | 13.9 | 4.3
COc1cc2c3c(c1)C(C)CC(C)(C)N3C(=O)C2=O (stereo not drawn) | -2.6 | 2.0 | -4.7 | 1.7 | 24.0* | 0.1 | 13.3 | 3.8
O=C(Nc1ccc([N+](=O)[O-])cc1)c1cn(-c2ccccc2)nc1-c1cc2ccccc2o1 | -2.6 | 12.1 | 12.8 | 2.8 | 20.0* | 0.1 | -3.0 | -8.3
CCN1CCN(C(=S)NC(=O)c2cccs2)CC1 | 1.7 | 6.0 | -5.1 | -3.9 | 2.8 | -1.1 | nt | nt
NC(c1csc(Nc2nccc(C(F)(F)F)n2)n1)C1CCCCC1 (stereo not drawn) | -1.7 | 9.1 | -7.6 | 4.0 | 11.1 | -0.6 | nt | nt
CC[C@H](C)[C@@H](CN[C@H](C)CNC)NCCC(c1ccccc1)c1ccccc1 | -2.0 | 5.5 | -1.8 | -4.0 | 26.3* | 0.0 | 3.7 | -26.6
NS(=O)(=O)c1ccc(N=Nc2c(O)c(C(=O)O)cc3ccccc23)cc1 | -1.0 | 7.0 | -11.7 | 2.3 | 33.0* | 1.8 | 24.6* | -1.9
O=S1(=O)c2ccc(Br)cc2OC[C@@H](Cc2ccccc2)N1Cc1cn(CCC2OCCO2)nn1 | nt | nt | nt | 5.4 | -5.2 | nt | nt | nt
CC1CCCN(S(=O)(=O)c2cccc(C(=O)NCCCN3CCCC3=O)c2)C1 (stereo not drawn) | -6.9 | 0.1 | 0.1 | 3.7 | 19.9* | 0.2 | 9.4 | -3.1
CN(C)c1ccc(NC(=O)Nc2nc(C(N)C3CCCCC3)cs2)cc1 (stereo not drawn) | -2.5 | 11.7 | 3.4 | -4.5 | 20.3* | -0.8 | 23.4* | -7.3
OC(c1ccccc1)c1ccccc1CN1CCCNC1=S (stereo not drawn) | -6.8 | 3.1 | -9.9 | -2.8 | 19.4* | 0.1 | 10.1 | -1.4
CCCSc1nc2c([nH]1)c(=O)n(C)c(=S)n2C | -2.1 | 3.6 | -2.4 | 3.1 | 19.7* | 1.3 | 6.7 | 1.1
COc1cc(OC)cc(-c2c(-c3cccs3)c3cc(-c4cccc5[nH]ccc45)ccc3n2C)c1 | -5.1 | 7.4 | 14.0 | 5.2 | 28.7* | 1.3 | 15.9 | 9.8*
CC(=O)N=Cc1c(C)c(C#N)c(=O)n(C)c1O | -3.3 | 1.9 | 1.9 | -0.6 | -1.5 | 3.5 | nt | nt
CO[C@H]([C@H](C)/C=C/N(C)C=O)[C@@H](C)C(=O)CC[C@H](C)[C@H](O)[C@H](C)[C@H]1OC(=O)/C=C/C(C)=C/C[C@H](O)C[C@@H]2C=CC[C@@H](C[C@H](OC)[C@@H](C)[C@@H](OC)C[C@@H](OC)[C@@H]1C)O2 | nt | nt | nt | -1.8 | -20.1 | nt | nt | nt
COC(=O)C1CN(C2CCCC2)CCS(=O)(=O)N1Cc1cn(Cc2ccccc2)nn1 (stereo not drawn) | nt | nt | nt | -4.5 | -0.2 | nt | nt | nt
CC1C(=O)N(Cc2cn(CCC3OCCCO3)nn2)CCS(=O)(=O)N1Cc1ccc(-c2ccc(Cl)c(Cl)c2)cc1 (stereo not drawn) | 0.4 | -4.8 | -8.9 | 8.4 | -56.3 | -0.5 | nt | nt
O=c1cc(-c2ccc(O)cc2)oc2c(C3O[C@H](CO)[C@@H](O)[C@H](O)[C@H]3O)c(O)cc(O)c12 (stereo partly drawn) | 0.8 | -4.5 | -0.9 | -2.9 | 10.4 | 3.6 | nt | nt
SMILES | bovine MsrA act | ASAP1 GAP inh | ARFGAP1 inhibitor | Rev-erbA mod | HGIII-sPLA2 inh | MsrA inh | hGIII sPLA2 conf | BODIPY interf
Cc1[nH]nc(-c2cccnc2)c1N=NN(C)C | -1.4 | -8.8 | -4.1 | -6.2 | 3.2 | 0.2 | nt | nt
O=C(N/N=C/c1cccc([N+](=O)[O-])c1)c1ccc2nc[nH]c2c1 | -1.9 | 14.8 | 3.4 | 0.0 | -2.0 | 1.1 | nt | nt
CC(N)c1csc(Nc2ccc(C(=O)c3ccccc3)cc2)n1 (stereo not drawn) | -1.9 | 16.3 | -8.5 | 3.8 | 19.6* | 3.5 | 12.4 | -18.5
Nc1[nH]c(C(=O)c2ccccc2)c(-c2ccc3ccccc3c2)c1C(=O)NCCc1ccc(Cl)cc1 | nt | nt | nt | 0.1 | 17.3 | nt | nt | nt
COc1ccc(C(=O)c2coc(-c3ccccc3C(=O)O)c2C(=O)O)cc1 | -5.9 | 3.5 | 3.1 | -1.0 | 19.3* | 0.1 | -5.9 | -2.8
Cc1cccc(-n2cc(-c3ccccc3)[nH]c2=S)c1 | 3.8 | -7.6 | 5.1 | -2.9 | 20.3* | 1.1 | 31.2* | 2.7
COC(=O)[C@@]1(OC(C)=O)CC(OC(C)=O)[C@H](OC(C)=O)[C@H](OC(C)=O)C1Br (stereo partly drawn) | nt | nt | nt | -0.2 | 6.6 | nt | nt | nt
CC1(C(=O)NS(=O)(=O)C2CC2)CCN(C(=O)C2(c3ccc(Cl)cc3)CCCC2)C1 (stereo not drawn) | 0.0 | nt | nt | nt | nt | nt | nt | nt
CC(C)N1CCCCC(NC(=O)c2cccc(F)c2)C1=O (stereo not drawn) | nt | nt | nt | 0.6 | 2.9 | nt | nt | nt
COCc1nc2sc3c(c2c(=O)[nH]1)CCCC3 | -3.0 | -5.7 | 5.6 | 0.2 | -4.0 | -1.1 | nt | nt
CCCCOc1ccc(S(=O)(=O)NC(=O)C2(C)CCN2C(=O)Cc2cccs2)cc1 (stereo not drawn) | -2.5 | 4.4 | 6.5 | 2.7 | 87.4* | -0.5 | -10.5 | -6.1
COC(=O)[C@]12C[C@H](CC(=O)NCCCCc3ccccc3)C(=O)N(CCC3=CCCCC3)C1=C[C@H](COCc1ccccc1)O[C@@H]2C | nt | 10.6 | -1.4 | -5.6 | -11.8 | -0.2 | nt | nt
CC(C)(CCC(=S)N1CCOCC1)C1CCCCC1 | -2.6 | -6.5 | -3.1 | 12.5 | 19.4* | 0.7 | 18.5 | -7.1
COc1ccc(S[C@]2(C(=O)N3CCN(c4ncccn4)CC3)CC(=O)N(c3ccc(C#N)cc3)[C@@H]2c2ccc(OC)cc2)cc1 | nt | nt | nt | 6.5 | -7.1 | nt | nt | nt
C=CCN1C(=O)[C@@H](CC(=O)NCc2cccc3ccccc23)[C@]2(C(=O)OC)CCCCC=C12 | nt | nt | nt | -0.8 | -6.2 | nt | nt | nt
